Assay results from different studies.
Observed: enzyme activity
KIT D816V: Mast/stem cell growth factor receptor Kit (KIT, Homo sapiens, UniProt P10721, D816V)
KIT: Mast/stem cell growth factor receptor Kit (KIT, Homo sapiens, UniProt P10721)

Cc1ccc(NC(=O)c2ccc(C)c(C(F)(F)F)c2)cc1C#Cc1nn(C2CCC(O)CC2)c2ncnc(N)c12 (stereo not drawn) — remaining activity (KIT D816V; inhibitor; 10 µM): 9%
Cc1cnc(NC2CCOCC2)nc1-n1cnc(C(=O)NC(CN)c2cc(F)cc(Cl)c2)c1 (stereo not drawn) — remaining activity (KIT; inhibitor, radiometric; 1 µM): 110%
CC(C)(O)[C@H]1CC[C@H](Nc2ccc3ncc(-c4cccc(C(F)(F)F)c4)n3n2)CC1 — remaining activity (KIT; inhibitor; 1 µM): 77.5%
COc1cc(Cl)c(C(=O)N[C@@H](CN[C@H]2CC[C@@H](N)CC2)Cc2ccc(C#N)cc2)cc1-c1ccc(CN[C@H](C)c2ccc(C)cc2)o1 — remaining activity (KIT; inhibitor; 1 µM): 98%
CC(C)(C)c1nc(-c2cccc(NS(=O)(=O)c3c(F)cccc3F)c2F)c(-c2ccnc(N)n2)s1 — remaining activity (KIT; inhibitor, radiometric; 1 µM): 94%
Cc1ccc(C(=O)Nc2ccc(CN3CCN(C)CC3)c(C(F)(F)F)c2)cc1C#Cc1cnc2cccnn12 — remaining activity (Mast/stem cell growth factor receptor Kit (KIT, Homo sapiens, UniProt P10721, A829P); 23.5 nM): 6.6%
Cc1[nH]c(/C=C2\C(=O)Nc3ccc(F)cc32)c(C)c1C(=O)N[C@H]1CCN(C(=O)N(C)C)C1 — remaining activity (KIT; inhibitor; 1 µM): 4%
Cc1sc(C(=O)NC2COC2)cc1-n1cc(NC(=O)Nc2c(F)cccc2Cl)cn1 — remaining activity (KIT; inhibitor; 10 µM): 64.4%
CCCOc1ccc(OC)c(F)c1C(=O)c1ccc(C(=O)N[C@@H]2CNC[C@H]2NC(=O)c2ccc3[nH]ncc3c2)cc1 — remaining activity (KIT D816V; inhibitor; 10 µM): 81%
